Experimental data taken from ChEMBL document CHEMBL2311383, “Discovery of piperazin-1-ylpyridazine-based potent and selective stearoyl-CoA desaturase-1 inhibitors for the treatment of obesity and metabolic syndrome” (J Med Chem, 2013).
Active and inactive are the calls of the source. The calls are words filed in the database; no cut-off is given here.

Columns and labels:
[1] = Apparent permeability from apical to basolateral side in human Caco2 cells; assay type: ADME, cell-based; conditions: Caco-2
How it was run: (§1)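 Caco-2 monolayers; apparent permeability a-to-b and b-to-a reported in 10⁻⁶ cm/s.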

[2] = Metabolic stability in rat liver microsome after 30 mins by LC/MS/MS analysis; assay type: ADME; conditions: liver microsomes, read-out: Stability
How it was run: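 Compound incubated 30 min with rat liver microsomes; percent parent remaining by LC/MS/MS.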

Rattus norvegicus = assay: In vivo inhibition of SCD1 in Lewis rat liver microsome at 15 mg/kg, ip administered qd for 2 days; assay type: functional; conditions: 48 h, route intraperitoneal
How it was run: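 Lewis rats fed high-carbohydrate diet for one week, fasted 4 h, then dosed orally (0.1–1 mg/kg in 0.2% Tween 20/1% CMC; n = 4), killed 4 h later; ip arm 15 mg/kg once daily for two days. Liver microsomes prepared, SCD1 activity measured by tritiated water release from [9,10-3H]stearoyl-CoA. Mean ± SD of at least four rats.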

[3] = Tmax in Lewis rat at 5 mg/kg, po; assay type: ADME, organism-based; set-up: dose 5 mg/kg, route oral; conditions: in vivo
How it was run: (§2)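 Lewis rats, IV 3 mg/kg and PO 10 mg/kg unless otherwise stated (some at PO 5 mg/kg, IV 1 mg/kg, or IV 1/PO 2 mg/kg). At least two rats IV, three rats PO, averaged. Plasma t1/2 (h), AUC 0–∞ (μM·h), Vss (L/kg), clearance ((L/h)/kg), Cmax (μM), Tmax (h), oral bioavailability (%).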

[4] = Cmax in Lewis rat at 5 mg/kg, po; assay type: ADME, organism-based; set-up: dose 5 mg/kg, route oral; conditions: in vivo; how it was run: as §2
[5] = Clearance in Lewis rat at 3 mg/kg, iv; assay type: ADME, organism-based; set-up: dose 3 mg/kg, route intravenous; conditions: in vivo; how it was run: as §2
Acyl-CoA desaturase 1 = target: T1, Acyl-CoA desaturase 1 (Mus musculus, UniProt P13516); assay: Inhibition of SCD1 in ICR mouse liver microsome using [9,10 3H]- stearoyl-Coenzyme A substrate assessed as decreased production of tritiated water after 20 min by scintillation counting analysis
T1 sequence (P13516 whole entry): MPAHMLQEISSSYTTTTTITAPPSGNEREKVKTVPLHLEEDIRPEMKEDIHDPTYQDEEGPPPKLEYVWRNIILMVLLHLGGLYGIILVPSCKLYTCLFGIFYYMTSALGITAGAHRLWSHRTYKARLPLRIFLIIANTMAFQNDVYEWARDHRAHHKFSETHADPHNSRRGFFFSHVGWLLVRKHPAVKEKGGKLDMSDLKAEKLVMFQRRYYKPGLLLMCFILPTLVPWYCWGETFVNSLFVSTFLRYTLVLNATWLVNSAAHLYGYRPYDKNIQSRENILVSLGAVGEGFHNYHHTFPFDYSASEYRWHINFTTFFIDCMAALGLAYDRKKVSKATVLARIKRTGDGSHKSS

[6] = target: Acyl-CoA 6-desaturase (Rattus norvegicus) (UniProt Q9Z122); assay: Inhibition of delta6 desaturase in Sprague-Dawley rat liver microsome using cis,cis-9,12-octadecadienoic acid substrate at 10 uM
[7] = target: Acyl-CoA (8-3)-desaturase (Rattus norvegicus) (UniProt Q920R3); assay: Inhibition of delta5 desaturase in Sprague-Dawley rat liver microsome at 10 uM; assay type: microsomes
[8] = Oral bioavailability in Lewis rat at 5 mg/kg; assay type: ADME, organism-based; conditions: in vivo; how it was run: as §2
[9] = Apparent permeability from basolateral to apical side in human Caco2 cells; assay type: ADME, cell-based; conditions: Caco-2; how it was run: as §1
[10] = Half life in Lewis rat at 3 mg/kg, iv; assay type: ADME, organism-based; set-up: dose 3 mg/kg, route intravenous; conditions: in vivo; how it was run: as §2
[11] = Volume of distribution at steady state in Lewis rat at 3 mg/kg, iv; assay type: ADME, organism-based; set-up: dose 3 mg/kg, route intravenous; conditions: in vivo, read-out: Vdss; how it was run: as §2
[12] = Cmax in Lewis rat at 10 mg/kg, po; assay type: ADME, organism-based; set-up: dose 10 mg/kg, route oral; conditions: in vivo; how it was run: as §2
[13] = Tmax in Lewis rat at 10 mg/kg, po; assay type: ADME, organism-based; set-up: dose 10 mg/kg, route oral; conditions: in vivo; how it was run: as §2
[14] = Oral bioavailability in Lewis rat at 10 mg/kg; assay type: ADME, organism-based; conditions: in vivo; how it was run: as §2
CYP2C19 = CYP2C19 (Homo sapiens, UniProt P33261); assay: Inhibition of CYP2C19 (unknown origin) at 10 uM; assay type: ADME
[15] = Protein binding in plasma (unknown origin); assay type: ADME, cell-free; conditions: read-out: PPB (converted)
CYP2D6 = CYP2D6 (Homo sapiens, UniProt P10635); assay: Inhibition of CYP2D6 (unknown origin) at 10 uM; assay type: ADME
CYP3A4 = CYP3A4 (Homo sapiens, UniProt P08684); assay: Inhibition of CYP3A4 (unknown origin) at 10 uM; assay type: ADME
CYP2C9 = CYP2C9 (Homo sapiens, UniProt P11712); assay: Inhibition of CYP2C9 (unknown origin) at 10 uM; assay type: ADME
Sequence of CYP2C9 (P11712 whole entry): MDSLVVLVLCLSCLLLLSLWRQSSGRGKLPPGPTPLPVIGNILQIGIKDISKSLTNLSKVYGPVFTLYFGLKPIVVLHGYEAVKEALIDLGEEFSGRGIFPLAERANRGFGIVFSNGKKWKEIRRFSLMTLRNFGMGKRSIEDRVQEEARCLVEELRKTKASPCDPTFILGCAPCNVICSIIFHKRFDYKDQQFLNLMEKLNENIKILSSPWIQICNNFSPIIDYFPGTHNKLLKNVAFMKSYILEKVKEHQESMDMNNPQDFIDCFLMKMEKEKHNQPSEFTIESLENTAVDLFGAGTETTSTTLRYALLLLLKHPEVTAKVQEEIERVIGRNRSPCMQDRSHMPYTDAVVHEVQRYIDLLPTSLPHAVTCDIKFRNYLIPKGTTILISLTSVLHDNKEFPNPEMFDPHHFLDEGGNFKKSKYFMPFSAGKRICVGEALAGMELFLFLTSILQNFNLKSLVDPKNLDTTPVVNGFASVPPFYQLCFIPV

Sequence of Acyl-CoA (8-3)-desaturase (Rattus norvegicus) (Q920R3 whole entry, looked up): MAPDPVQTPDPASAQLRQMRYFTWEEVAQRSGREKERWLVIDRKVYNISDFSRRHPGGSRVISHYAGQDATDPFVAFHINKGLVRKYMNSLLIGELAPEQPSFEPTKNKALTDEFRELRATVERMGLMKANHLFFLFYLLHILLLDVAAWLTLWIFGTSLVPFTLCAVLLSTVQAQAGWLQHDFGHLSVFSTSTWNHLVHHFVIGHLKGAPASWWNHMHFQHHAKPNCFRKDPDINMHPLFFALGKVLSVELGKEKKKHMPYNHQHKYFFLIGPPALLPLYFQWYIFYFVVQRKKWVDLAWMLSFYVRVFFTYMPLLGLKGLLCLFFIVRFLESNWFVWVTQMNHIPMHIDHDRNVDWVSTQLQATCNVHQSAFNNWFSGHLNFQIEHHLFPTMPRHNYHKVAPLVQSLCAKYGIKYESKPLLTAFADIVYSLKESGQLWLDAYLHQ
Sequence of Acyl-CoA 6-desaturase (Rattus norvegicus) (Q9Z122 whole entry, looked up): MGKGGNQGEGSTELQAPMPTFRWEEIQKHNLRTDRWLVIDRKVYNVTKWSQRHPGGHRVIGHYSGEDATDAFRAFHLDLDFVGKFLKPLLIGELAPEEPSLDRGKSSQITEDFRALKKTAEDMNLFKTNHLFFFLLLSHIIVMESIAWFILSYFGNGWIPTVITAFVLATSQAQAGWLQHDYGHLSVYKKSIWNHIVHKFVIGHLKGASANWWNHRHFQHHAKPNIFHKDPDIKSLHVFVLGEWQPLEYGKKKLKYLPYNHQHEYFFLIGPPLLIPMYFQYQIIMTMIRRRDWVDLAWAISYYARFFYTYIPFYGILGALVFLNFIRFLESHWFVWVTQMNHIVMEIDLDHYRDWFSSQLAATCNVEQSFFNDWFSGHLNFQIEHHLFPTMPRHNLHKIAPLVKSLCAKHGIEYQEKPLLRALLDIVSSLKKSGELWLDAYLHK
Sequence of CYP2D6 (P10635 whole entry): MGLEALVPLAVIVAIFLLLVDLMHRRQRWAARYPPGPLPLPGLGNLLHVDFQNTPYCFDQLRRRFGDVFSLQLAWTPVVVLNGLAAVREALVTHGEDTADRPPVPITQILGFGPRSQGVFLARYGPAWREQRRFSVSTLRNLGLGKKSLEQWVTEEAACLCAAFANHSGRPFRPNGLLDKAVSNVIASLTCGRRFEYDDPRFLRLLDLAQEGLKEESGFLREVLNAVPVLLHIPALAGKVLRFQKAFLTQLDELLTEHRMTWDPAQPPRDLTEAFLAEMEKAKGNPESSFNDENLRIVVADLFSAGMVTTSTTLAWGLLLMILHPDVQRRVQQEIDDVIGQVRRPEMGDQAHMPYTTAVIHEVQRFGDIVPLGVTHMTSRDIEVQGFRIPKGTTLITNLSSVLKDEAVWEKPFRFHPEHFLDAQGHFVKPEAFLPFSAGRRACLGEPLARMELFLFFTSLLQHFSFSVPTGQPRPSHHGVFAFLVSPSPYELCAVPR
Sequence of CYP3A4 (P08684 whole entry): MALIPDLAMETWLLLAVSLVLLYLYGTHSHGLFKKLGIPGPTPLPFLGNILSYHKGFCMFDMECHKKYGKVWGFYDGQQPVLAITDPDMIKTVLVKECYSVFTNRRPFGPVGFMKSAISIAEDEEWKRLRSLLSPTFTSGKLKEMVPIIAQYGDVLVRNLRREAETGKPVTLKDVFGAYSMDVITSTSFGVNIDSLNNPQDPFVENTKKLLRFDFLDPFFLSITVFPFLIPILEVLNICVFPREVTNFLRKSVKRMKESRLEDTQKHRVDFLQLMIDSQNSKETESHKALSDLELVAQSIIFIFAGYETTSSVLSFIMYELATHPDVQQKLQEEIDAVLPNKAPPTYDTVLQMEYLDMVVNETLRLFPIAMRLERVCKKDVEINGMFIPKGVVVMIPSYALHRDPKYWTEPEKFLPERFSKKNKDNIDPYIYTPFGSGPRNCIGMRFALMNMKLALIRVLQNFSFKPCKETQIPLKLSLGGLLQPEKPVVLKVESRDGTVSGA
Sequence of CYP2C19 (P33261 whole entry): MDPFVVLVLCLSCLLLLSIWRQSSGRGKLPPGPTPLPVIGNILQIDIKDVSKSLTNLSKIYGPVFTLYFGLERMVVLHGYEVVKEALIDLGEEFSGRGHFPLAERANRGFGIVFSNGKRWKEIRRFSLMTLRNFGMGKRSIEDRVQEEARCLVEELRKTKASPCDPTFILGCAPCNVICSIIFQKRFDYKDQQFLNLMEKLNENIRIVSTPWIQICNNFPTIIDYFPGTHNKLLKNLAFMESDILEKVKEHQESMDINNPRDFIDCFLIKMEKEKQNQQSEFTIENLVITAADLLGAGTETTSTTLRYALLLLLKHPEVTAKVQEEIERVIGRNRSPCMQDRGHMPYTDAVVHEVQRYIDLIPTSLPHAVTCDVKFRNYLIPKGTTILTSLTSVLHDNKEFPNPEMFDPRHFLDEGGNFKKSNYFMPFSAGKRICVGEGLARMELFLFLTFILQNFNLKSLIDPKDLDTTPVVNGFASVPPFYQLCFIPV

Row | SMILES | Papp A→B [1] | remaining at 0.5 h [2] | inhibition in vivo at 15 mg/kg (Rattus norvegicus) | clearance [5] | IC50 (Acyl-CoA desaturase 1) | inhibition [6] | inhibition [7] | Papp B→A [9] | half-life [10] | Vd [11] | Cmax [12] | Tmax [13] | bioavailability [14] | further results
1 | O=C(NCCC1CC1)c1ccc(N2CCN(C(=O)c3ccccc3C(F)(F)F)CC2)nn1 | 24 ×10⁻⁶ cm/s | 76% | > 60% | 31.7 mL/min/kg | 25 nM | inactive | inactive | 22 ×10⁻⁶ cm/s | 1 h | 2.2 L/kg |  |  |  | Tmax [3]: 1 h; Cmax [4]: 900 nM; bioavailability [8]: 46%
2 | O=C(CNC(=O)c1ccc(N2CCN(C(=O)c3ccccc3C(F)(F)F)CC2)nn1)c1ccccc1 | 22 ×10⁻⁶ cm/s | 63% | > 60% | 4.67 mL/min/kg | 42 nM | inactive | inactive | 23 ×10⁻⁶ cm/s | 1.8 h | 0.7 L/kg | 1900 nM | 3.3 h | 42% | 
3 | CC(C)CCNC(=O)c1ccc(N2CCN(C(=O)c3ccccc3C(F)(F)F)CC2)nn1 | 25 ×10⁻⁶ cm/s | 57% | 40% |  | 26 nM |  |  |  |  |  |  |  |  | inhibition at 10 µM (CYP2C19): < 50%; fraction unbound [15]: 0.22; inhibition at 10 µM (CYP2D6): < 50%; inhibition at 10 µM (CYP3A4): < 50%; inhibition at 10 µM (CYP2C9): < 50%
4 | O=C(NCCC1CC1)c1ccc(N2CCN(C(=O)c3cc(Cl)ccc3C(F)(F)F)CC2)nn1 | 32 ×10⁻⁶ cm/s | 69% | > 60% | 14.3 mL/min/kg | 12 nM | inactive | inactive | 30 ×10⁻⁶ cm/s | 1.8 h | 1.6 L/kg | 500 nM | 2.3 h | 30% | 
